How the values were obtained:
Type in all cases: functional
Bacillus cereus [1] = assay: Antimicrobial activity against Bacillus cereus ATCC 11778 assessed as growth inhibition rate at 0.68 mg/l after 72 hr by spectrophotometry; settings: ATCC 11778, 72 h, read-out: GI
Procedure, shortened: (§1)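 Pure volatile compounds (purity >95%; one at 90%) were tested against B. cereus ATCC 11778. The strain was grown at 30 °C in nutrient broth for 24 h, then subcultured for 18 h. Optical density was read in a Bioscreen C every 24 h for 72 h, with 10% Tween 80 as the control.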

Bacillus cereus [2] = assay: Antimicrobial activity against Bacillus cereus ATCC 11778 assessed as growth inhibition rate at 0.025 mg/l after 72 hr by spectrophotometry; settings: ATCC 11778, 72 h, read-out: GI; procedure, shortened: as §1
Staphylococcus aureus [3] = assay: Antimicrobial activity against Staphylococcus aureus ATCC 25923 assessed as growth inhibition rate at 0.12 mg/l after 72 hr by spectrophotometry; settings: ATCC 25923, 72 h, read-out: GI
Listeria monocytogenes [4] = assay: Antimicrobial activity against Listeria monocytogenes ATCC 19111 assessed as growth inhibition rate at 3.4 mg/l after 72 hr by spectrophotometry; settings: ATCC 19111, 72 h, read-out: GI
Procedure, shortened: (§2)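 L. monocytogenes was grown at 30 °C in tryptic soy broth, subcultured for 18 h, and exposed to pure volatile compounds (>95% purity). Growth was followed by Bioscreen C optical density every 24 h for 72 h against a 10% Tween 80 control.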

Staphylococcus aureus [5] = assay: Antimicrobial activity against Staphylococcus aureus ATCC 25923 assessed as growth inhibition rate at 3.4 mg/l after 72 hr by spectrophotometry; settings: ATCC 25923, 72 h, read-out: GI
Procedure, shortened: (§3)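 Staphylococcus aureus ATCC 25923 grown at 37 °C in tryptic soy broth, using an 18 h subculture of a 24 h culture. Individual leaf-volatile compounds (>95% purity) were tested. Bioscreen C optical density was recorded every 24 h for 72 h and compared with a 10% Tween 80 control.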

Staphylococcus aureus [6] = assay: Antimicrobial activity against Staphylococcus aureus ATCC 25923 assessed as growth inhibition rate at 0.05 mg/l after 72 hr by spectrophotometry; settings: ATCC 25923, 72 h, read-out: GI
Listeria monocytogenes [7] = assay: Antimicrobial activity against Listeria monocytogenes ATCC 19111 assessed as growth inhibition rate at 0.025 mg/l after 72 hr by spectrophotometry; settings: ATCC 19111, 72 h, read-out: GI; procedure, shortened: as §2
Escherichia coli [8] = assay: Antimicrobial activity against Escherichia coli O157:H7 ATCC 43894 assessed as growth inhibition rate at 0.68 mg/l after 72 hr by spectrophotometry; settings: O157:H7 ATCC 43894, 72 h, read-out: GI
Escherichia coli [9] = assay: Antimicrobial activity against Escherichia coli O157:H7 ATCC 43894 assessed as growth inhibition rate at 3.4 mg/l after 72 hr by spectrophotometry; settings: O157:H7 ATCC 43894, 72 h, read-out: GI
Salmonella typhimurium [10] = assay: Antimicrobial activity against Salmonella enterica subsp. enterica serovar Typhimurium ATCC 14028 assessed as growth inhibition rate at 0.12 mg/l after 72 hr by spectrophotometry; settings: ATCC 14028, 72 h, read-out: GI
Procedure, shortened: (§4)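 Salmonella Typhimurium ATCC 14028 grown in nutrient broth at 30 °C, precultured 24 h, then subcultured 1:100 for 18 h before testing. Single volatile compounds (>95% pure) were added. OD was read every 24 h over 72 h in a Bioscreen C, with 10% Tween 80 as the comparison control.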

Salmonella typhimurium [11] = assay: Antimicrobial activity against Salmonella enterica subsp. enterica serovar Typhimurium ATCC 14028 assessed as growth inhibition rate at 3.4 mg/l after 72 hr by spectrophotometry; settings: ATCC 14028, 72 h, read-out: GI; procedure, shortened: as §4
Bacillus cereus [12] = assay: Antimicrobial activity against Bacillus cereus ATCC 11778 assessed as growth inhibition rate at 6.8 mg/l after 72 hr by spectrophotometry; settings: ATCC 11778, 72 h, read-out: GI; procedure, shortened: as §1
Escherichia coli [13] = assay: Antimicrobial activity against Escherichia coli O157:H7 ATCC 43894 assessed as growth inhibition rate at 0.12 mg/l after 72 hr by spectrophotometry; settings: O157:H7 ATCC 43894, 72 h, read-out: GI
Staphylococcus aureus [14] = assay: Antimicrobial activity against Staphylococcus aureus ATCC 25923 assessed as growth inhibition rate at 6.8 mg/l after 72 hr by spectrophotometry; settings: ATCC 25923, 72 h, read-out: GI; procedure, shortened: as §3
Salmonella typhimurium [15] = assay: Antimicrobial activity against Salmonella enterica subsp. enterica serovar Typhimurium ATCC 14028 assessed as growth inhibition rate at 6.8 mg/l after 72 hr by spectrophotometry; settings: ATCC 14028, 72 h, read-out: GI; procedure, shortened: as §4
Escherichia coli [16] = assay: Antimicrobial activity against Escherichia coli O157:H7 ATCC 43894 assessed as growth inhibition rate at 0.025 mg/l after 72 hr by spectrophotometry; settings: O157:H7 ATCC 43894, 72 h, read-out: GI
Vibrio parahaemolyticus [17] = assay: Antimicrobial activity against Vibrio parahaemolyticus ATCC 33844 assessed as growth inhibition rate at 0.68 mg/l after 72 hr by spectrophotometry; settings: ATCC 33844, 72 h, read-out: GI
Procedure, shortened: (§5)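 Vibrio parahaemolyticus ATCC 33844 grown at 37 °C in tryptic soy broth with 3% (w/v) NaCl, using an 18 h subculture of a 24 h culture. Pure compounds (>95% purity) were tested. Bioscreen C optical density was read every 24 h for 72 h against a 10% Tween 80 control.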

Salmonella typhimurium [18] = assay: Antimicrobial activity against Salmonella enterica subsp. enterica serovar Typhimurium ATCC 14028 assessed as growth inhibition rate at 0.05 mg/l after 72 hr by spectrophotometry; settings: ATCC 14028, 72 h, read-out: GI; procedure, shortened: as §4
Listeria monocytogenes [19] = assay: Antimicrobial activity against Listeria monocytogenes ATCC 19111 assessed as growth inhibition rate at 6.8 mg/l after 72 hr by spectrophotometry; settings: ATCC 19111, 72 h, read-out: GI; procedure, shortened: as §2
Staphylococcus aureus [20] = assay: Antimicrobial activity against Staphylococcus aureus ATCC 25923 assessed as growth inhibition rate at 0.68 mg/l after 72 hr by spectrophotometry; settings: ATCC 25923, 72 h, read-out: GI; procedure, shortened: as §3
Bacillus cereus [21] = assay: Antimicrobial activity against Bacillus cereus ATCC 11778 assessed as growth inhibition rate at 3.4 mg/l after 72 hr by spectrophotometry; settings: ATCC 11778, 72 h, read-out: GI; procedure, shortened: as §1
Vibrio parahaemolyticus [22] = assay: Antimicrobial activity against Vibrio parahaemolyticus ATCC 33844 assessed as growth inhibition rate at 0.12 mg/l after 72 hr by spectrophotometry; settings: ATCC 33844, 72 h, read-out: GI
Staphylococcus aureus [23] = assay: Antimicrobial activity against Staphylococcus aureus ATCC 25923 assessed as growth inhibition rate at 0.025 mg/l after 72 hr by spectrophotometry; settings: ATCC 25923, 72 h, read-out: GI
Listeria monocytogenes [24] = assay: Antimicrobial activity against Listeria monocytogenes ATCC 19111 assessed as growth inhibition rate at 0.05 mg/l after 72 hr by spectrophotometry; settings: ATCC 19111, 72 h, read-out: GI; procedure, shortened: as §2
Bacillus cereus [25] = assay: Antimicrobial activity against Bacillus cereus ATCC 11778 assessed as growth inhibition rate at 0.05 mg/l after 72 hr by spectrophotometry; settings: ATCC 11778, 72 h, read-out: GI; procedure, shortened: as §1
Bacillus cereus [26] = assay: Antimicrobial activity against Bacillus cereus ATCC 11778 assessed as growth inhibition rate at 0.12 mg/l after 72 hr by spectrophotometry; settings: ATCC 11778, 72 h, read-out: GI; procedure, shortened: as §1
Salmonella typhimurium [27] = assay: Antimicrobial activity against Salmonella enterica subsp. enterica serovar Typhimurium ATCC 14028 assessed as growth inhibition rate at 0.68 mg/l after 72 hr by spectrophotometry; settings: ATCC 14028, 72 h, read-out: GI; procedure, shortened: as §4
Vibrio parahaemolyticus [28] = assay: Antimicrobial activity against Vibrio parahaemolyticus ATCC 33844 assessed as growth inhibition rate at 0.025 mg/l after 72 hr by spectrophotometry; settings: ATCC 33844, 72 h, read-out: GI
Salmonella typhimurium [29] = assay: Antimicrobial activity against Salmonella enterica subsp. enterica serovar Typhimurium ATCC 14028 assessed as growth inhibition rate at 0.025 mg/l after 72 hr by spectrophotometry; settings: ATCC 14028, 72 h, read-out: GI; procedure, shortened: as §4
Listeria monocytogenes [30] = assay: Antimicrobial activity against Listeria monocytogenes ATCC 19111 assessed as growth inhibition rate at 0.12 mg/l after 72 hr by spectrophotometry; settings: ATCC 19111, 72 h, read-out: GI; procedure, shortened: as §2
Escherichia coli [31] = assay: Antimicrobial activity against Escherichia coli O157:H7 ATCC 43894 assessed as growth inhibition rate at 6.8 mg/l after 72 hr by spectrophotometry; settings: O157:H7 ATCC 43894, 72 h, read-out: GI
Vibrio parahaemolyticus [32] = assay: Antimicrobial activity against Vibrio parahaemolyticus ATCC 33844 assessed as growth inhibition rate at 6.8 mg/l after 72 hr by spectrophotometry; settings: ATCC 33844, 72 h, read-out: GI; procedure, shortened: as §5
Vibrio parahaemolyticus [33] = assay: Antimicrobial activity against Vibrio parahaemolyticus ATCC 33844 assessed as growth inhibition rate at 0.05 mg/l after 72 hr by spectrophotometry; settings: ATCC 33844, 72 h, read-out: GI
Escherichia coli [34] = assay: Antimicrobial activity against Escherichia coli O157:H7 ATCC 43894 assessed as growth inhibition rate at 0.05 mg/l after 72 hr by spectrophotometry; settings: O157:H7 ATCC 43894, 72 h, read-out: GI
Vibrio parahaemolyticus [35] = assay: Antimicrobial activity against Vibrio parahaemolyticus ATCC 33844 assessed as growth inhibition rate at 3.4 mg/l after 72 hr by spectrophotometry; settings: ATCC 33844, 72 h, read-out: GI; procedure, shortened: as §5
Listeria monocytogenes [36] = assay: Antimicrobial activity against Listeria monocytogenes ATCC 19111 assessed as growth inhibition rate at 0.68 mg/l after 72 hr by spectrophotometry; settings: ATCC 19111, 72 h, read-out: GI; procedure, shortened: as §2

## C/C=C/C=C/C=O [2,4-HEXADIENAL]
Bacillus cereus [1]
  inhibition of growth at 0.68 µg/mL: 45.3%
Bacillus cereus [2]
  inhibition of growth at 0.025 µg/mL: 10.3%
Staphylococcus aureus [3]
  inhibition of growth at 0.12 µg/mL: 6.9%
Listeria monocytogenes [4]
  inhibition of growth at 3.4 µg/mL: 32.4%
Staphylococcus aureus [5]
  inhibition of growth at 3.4 µg/mL: 89.4%
Staphylococcus aureus [6]
  inhibition of growth at 0.05 µg/mL: 5.3%
Listeria monocytogenes [7]
  inhibition of growth at 0.025 µg/mL: 3.9%
Escherichia coli [8]
  inhibition of growth at 0.68 µg/mL: 1.9%
Escherichia coli [9]
  inhibition of growth at 3.4 µg/mL: 12.7%
Salmonella typhimurium [10]
  inhibition of growth at 0.12 µg/mL: 12.2%
Salmonella typhimurium [11]
  inhibition of growth at 3.4 µg/mL: 45.1%
Bacillus cereus [12]
  inhibition of growth at 6.8 µg/mL: 100%
Escherichia coli [13]
  inhibition of growth at 0.12 µg/mL: 2.1%
Staphylococcus aureus [14]
  inhibition of growth at 6.8 µg/mL: 90.9%
Salmonella typhimurium [15]
  inhibition of growth at 6.8 µg/mL: 80.6%
Escherichia coli [16]
  inhibition of growth at 0.025 µg/mL: 0.3%
Vibrio parahaemolyticus [17]
  inhibition of growth at 0.68 µg/mL: 20.3%
Salmonella typhimurium [18]
  inhibition of growth at 0.05 µg/mL: 12.9%
Listeria monocytogenes [19]
  inhibition of growth at 6.8 µg/mL: 41.4%
Staphylococcus aureus [20]
  inhibition of growth at 0.68 µg/mL: 8.8%
Bacillus cereus [21]
  inhibition of growth at 3.4 µg/mL: 67.3%
Vibrio parahaemolyticus [22]
  inhibition of growth at 0.12 µg/mL: 10.4%
Staphylococcus aureus [23]
  inhibition of growth at 0.025 µg/mL: 7.8%
Listeria monocytogenes [24]
  inhibition of growth at 0.05 µg/mL: 3.9%
Bacillus cereus [25]
  inhibition of growth at 0.05 µg/mL: 9.5%
Bacillus cereus [26]
  inhibition of growth at 0.12 µg/mL: 10.8%
Salmonella typhimurium [27]
  inhibition of growth at 0.68 µg/mL: 18.4%
Vibrio parahaemolyticus [28]
  inhibition of growth at 0.025 µg/mL: 6.2%
Salmonella typhimurium [29]
  inhibition of growth at 0.025 µg/mL: 13.2%
Listeria monocytogenes [30]
  inhibition of growth at 0.12 µg/mL: 7.5%
Escherichia coli [31]
  inhibition of growth at 6.8 µg/mL: 20.2%
Vibrio parahaemolyticus [32]
  inhibition of growth at 6.8 µg/mL: 99.1%
Vibrio parahaemolyticus [33]
  inhibition of growth at 0.05 µg/mL: 5.8%
Escherichia coli [34]
  inhibition of growth at 0.05 µg/mL: 0.5%
Vibrio parahaemolyticus [35]
  inhibition of growth at 3.4 µg/mL: 98.9%
Listeria monocytogenes [36]
  inhibition of growth at 0.68 µg/mL: 9.2%

— ChEMBL document CHEMBL3046951, “Volatile constituents from the leaves of Callicarpa japonica Thunb. and their antibacterial activities” (2004)
